{
  "source": "ChEMBL document CHEMBL1124778",
  "about": "“Synthesis and biological evaluation of prodrugs of zidovudine” (J Med Chem, 1990)",
  "key": {"[1]": {"assay": "In vitro time required for 50% hydrolysis at 37 degree Celsius upon incubation in human plasma", "format": "functional, cell-free", "summary_of_the_method": "(§1)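 Ester (10 mg/mL DMSO stock, diluted 1:100) incubated at 37 °C in human plasma or in rat hepatic microsomes (15.5 mg protein/mL solution). Samples taken over 0–4 h and quenched in ice-cold methanol. Remaining ester quantified by reverse-phase HPLC. t1/2 = time to 50% hydrolysis.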"}, "[2]": {"assay": "In vitro time required for 50% hydrolysis at 37 degree Celsius upon incubation in rat hepatic microsomes", "format": "functional", "conditions": "Liver", "summary_of_the_method": "as §1"}, "[3]": {"system": "H9", "assay": "Evaluated in vitro for the concentration required to produce 50% inhibition of proliferation of H9 lymphocytes", "format": "functional, cell-based", "conditions": "Homo sapiens", "summary_of_the_method": "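H9 lymphoblastoid cells grown in RPMI 1640 with 15% FBS, penicillin/streptomycin and 2 mM L-glutamine at 37 °C under 5% CO2. Viability read by trypan blue dye exclusion. IC50 taken as the concentration giving 50% inhibition of proliferation.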"}, "[4]": {"assay": "Evaluated for Partition coefficient in n-octanol and phosphate buffer pH 7.4", "format": "physicochemical", "conditions": "octanol/water", "summary_of_the_method": "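Ester solutions in n-octanol equilibrated with phosphate buffer (0.2 M, pH 7.4) at room temperature. Partition coefficient derived from the distribution between the two phases.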"}, "[5]": {"system": "Human immunodeficiency virus 1", "assay": "Evaluated in vitro for the concentration required to produce 50% inhibition of replication of HIV-1", "format": "functional, organism-based"}},
  "data": [
    {"smiles": "Cc1cn([C@H]2C[C@H](N=[N+]=[N-])[C@@H](COC(=O)CN3CCOCC3)O2)c(=O)[nH]c1=O", "values": [
      {"measurement": "T1/2", "setting": "[1]", "value": 12, "unit": "min"},
      {"measurement": "T1/2", "setting": "[2]", "value": 28, "unit": "min"},
      {"measurement": "IC50", "setting": "[3]", "value": 320, "unit": "µM"},
      {"measurement": "PC", "setting": "[4]", "value": 2.2}
    ]},
    {"smiles": "CC1=C(/C=C/C(C)=C/C=C/C(C)=C/C(=O)OC[C@H]2O[C@@H](n3cc(C)c(=O)[nH]c3=O)C[C@@H]2N=[N+]=[N-])C(C)(C)CCC1", "values": [
      {"measurement": "IC50", "setting": "[5]", "value": 200, "unit": "nM"},
      {"measurement": "T1/2", "setting": "[1]", "value": 120, "unit": "min"},
      {"measurement": "T1/2", "setting": "[2]", "value": 60, "unit": "min"},
      {"measurement": "IC50", "setting": "[3]", "value": 25, "unit": "µM"},
      {"measurement": "PC", "setting": "[4]", "value": 17.9}
    ]},
    {"smiles": "Cc1cn([C@H]2C[C@H](N=[N+]=[N-])[C@@H](COC(=O)C(N)Cc3ccc(O)cc3)O2)c(=O)[nH]c1=O.O=C(O)C(F)(F)F", "note": "(stereo partly drawn)", "values": [
      {"measurement": "IC50", "setting": "[5]", "value": 110, "unit": "nM"},
      {"measurement": "T1/2", "setting": "[1]", "value": 60, "unit": "min"},
      {"measurement": "T1/2", "setting": "[2]", "value": 5, "unit": "min"},
      {"measurement": "IC50", "setting": "[3]", "value": 300, "unit": "µM"},
      {"measurement": "PC", "setting": "[4]", "value": 0.94}
    ]},
    {"smiles": "Cc1cn([C@H]2C[C@H](N=[N+]=[N-])[C@@H](COC(=O)C(N)CCCCN)O2)c(=O)[nH]c1=O.O=C(O)C(F)(F)F", "note": "(stereo partly drawn)", "values": [
      {"measurement": "T1/2", "setting": "[1]", "value": 30, "unit": "min"},
      {"measurement": "T1/2", "setting": "[2]", "value": 14, "unit": "min"},
      {"measurement": "IC50", "setting": "[3]", "value": 300, "unit": "µM"},
      {"measurement": "PC", "setting": "[4]", "value": 0.01}
    ]},
    {"smiles": "Cc1cn([C@H]2C[C@H](N=[N+]=[N-])[C@@H](COC(=O)c3cccnc3)O2)c(=O)[nH]c1=O", "values": [
      {"measurement": "T1/2", "setting": "[1]", "value": 10, "unit": "min"},
      {"measurement": "T1/2", "setting": "[2]", "value": 30, "unit": "min"},
      {"measurement": "PC", "setting": "[4]", "value": 1.6}
    ]},
    {"smiles": "CCC(C)C(N)C(=O)OC[C@H]1O[C@@H](n2cc(C)c(=O)[nH]c2=O)C[C@@H]1N=[N+]=[N-].O=C(O)C(F)(F)F", "note": "(stereo partly drawn)", "values": [
      {"measurement": "IC50", "setting": "[5]", "value": 100, "unit": "nM"},
      {"measurement": "T1/2", "setting": "[1]", "value": "> 240", "unit": "min"},
      {"measurement": "T1/2", "setting": "[2]", "value": 19, "unit": "min"},
      {"measurement": "IC50", "setting": "[3]", "value": 250, "unit": "µM"},
      {"measurement": "PC", "setting": "[4]", "value": 10.3}
    ]},
    {"smiles": "Cc1cn([C@H]2C[C@H](N=[N+]=[N-])[C@@H](CO)O2)c(=O)[nH]c1=O", "note": "[ZIDOVUDINE]", "values": [
      {"measurement": "IC50", "setting": "[5]", "value": 120, "unit": "nM"},
      {"measurement": "IC50", "setting": "[3]", "value": 150, "unit": "µM"},
      {"measurement": "PC", "setting": "[4]", "value": 1.2}
    ]},
    {"smiles": "Cc1cn(C2CC(N=[N+]=[N-])C(COC(=O)CCC(N)C(=O)O)O2)c(=O)[nH]c1=O", "note": "(stereo not drawn)", "values": [
      {"measurement": "T1/2", "setting": "[1]", "value": 70, "unit": "min"},
      {"measurement": "T1/2", "setting": "[2]", "value": 30, "unit": "min"},
      {"measurement": "IC50", "setting": "[3]", "value": 320, "unit": "µM"},
      {"measurement": "PC", "setting": "[4]", "value": 0.12}
    ]},
    {"smiles": "Cc1cn([C@H]2C[C@H](N=[N+]=[N-])[C@@H](COC(=O)C3=CN(C)C=CC3)O2)c(=O)[nH]c1=O", "values": [
      {"measurement": "IC50", "setting": "[5]", "value": 50, "unit": "nM"},
      {"measurement": "T1/2", "setting": "[1]", "value": "> 240", "unit": "min"},
      {"measurement": "T1/2", "setting": "[2]", "value": 110, "unit": "min"},
      {"measurement": "IC50", "setting": "[3]", "value": 336, "unit": "µM"},
      {"measurement": "PC", "setting": "[4]", "value": 7.2}
    ]},
    {"smiles": "Cc1cn([C@H]2C[C@H](N=[N+]=[N-])[C@@H](COC(=O)C(N)Cc3ccccc3)O2)c(=O)[nH]c1=O.O=C(O)C(F)(F)F", "note": "(stereo partly drawn)", "values": [
      {"measurement": "IC50", "setting": "[5]", "value": 110, "unit": "nM"},
      {"measurement": "T1/2", "setting": "[1]", "value": 20, "unit": "min"},
      {"measurement": "T1/2", "setting": "[2]", "value": 30, "unit": "min"},
      {"measurement": "IC50", "setting": "[3]", "value": 350, "unit": "µM"},
      {"measurement": "PC", "setting": "[4]", "value": 3.3}
    ]}
  ]
}
